We go through two molecules from article PMC4570879 (Journal of biomolecular screening, 2014).

Molecules are shown by their SMILES.

The target of assay [1] is T1, Human recombinant catalytic domain of PERK (Homo sapiens, UniProt Q9NZJ5).
T1 sequence (Q9NZJ5 536-1116): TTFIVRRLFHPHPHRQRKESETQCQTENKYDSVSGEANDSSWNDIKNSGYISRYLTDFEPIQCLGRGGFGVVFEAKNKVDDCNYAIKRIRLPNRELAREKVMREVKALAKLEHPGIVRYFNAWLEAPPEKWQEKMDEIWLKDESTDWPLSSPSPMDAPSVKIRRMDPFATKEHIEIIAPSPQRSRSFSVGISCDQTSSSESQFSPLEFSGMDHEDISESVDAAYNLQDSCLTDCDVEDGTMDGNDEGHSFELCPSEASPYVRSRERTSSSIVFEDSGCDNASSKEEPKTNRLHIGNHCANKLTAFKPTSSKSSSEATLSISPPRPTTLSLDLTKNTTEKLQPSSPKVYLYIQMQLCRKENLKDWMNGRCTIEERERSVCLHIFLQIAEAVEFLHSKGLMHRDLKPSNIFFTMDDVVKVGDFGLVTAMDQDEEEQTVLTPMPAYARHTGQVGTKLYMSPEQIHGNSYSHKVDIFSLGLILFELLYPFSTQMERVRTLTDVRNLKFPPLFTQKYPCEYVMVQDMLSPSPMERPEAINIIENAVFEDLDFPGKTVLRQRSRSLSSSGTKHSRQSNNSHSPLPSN
Conditions: published PERK inhibitor; cited from earlier work.

For assay [2], the target named is T1, Human recombinant catalytic domain of PERK. Kind of assay: Radiometric PERK kinase assay. The conditions noted are these: method of replots. It is filed as biochemical. Put shortly: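 Radiometric filter assay using GST-tagged human PERK catalytic domain (aa 536–1116) at 8 nM and full-length Flag-tagged eIF2α. Buffer was 20 mM HEPES pH 7.2, 10 mM MgCl₂, 150 mM NaCl, 0.01% Tween 20, with [γ-³³P]ATP, at room temperature. Initial velocity versus ATP was measured at fixed 10 µM eIF2α across several test compound concentrations. Reactions were stopped with 75 mM phosphoric acid, filter-captured, washed and scintillation-counted; no-PERK background; analysed by replots.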

The subject of the next assay is PERK. Briefly: Thapsigargin-induced eIF2α phosphorylation in MEFs. It is filed as cell-based, mouse. Conditions: wild-type MEFs, pretreated at 50 µM for 1 or 24 h, then thapsigargin 500 nM 1 h. Put shortly:
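Wild-type mouse embryonic fibroblasts were grown in high-glucose DMEM with 4 mM L-glutamine, 10% FBS, penicillin/streptomycin and β-mercaptoethanol. Cells were pretreated with test compound at 50 µM for 1 or 24 h, then with 500 nM thapsigargin for 1 h; PERK⁻/⁻ MEFs served as control.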

For `Cn1cc(-c2ccc3c(c2)CCN3C(=O)Cc2cccc(C(F)(F)F)c2)c2c(N)ncnc21` [GSK2606414, 7-Methyl-5-(1-{[3-(trifluoromethyl)phenyl]acetyl}-2,3-di-hydro-1H–indol-5-yl)-7H–p yrrolo[2,3-d]pyrimidin-4-amine], the “mechanism of action on PERK” value in assay [1] is on record as “ATP competitive”.
`O=c1ccc2nccc3c4ccccc4n1c23` [LDN-0022506, canthin-6-one]: in assay [2] (ATP variable, fixed eIF2α), the “mechanism of inhibition with respect to ATP” value was “noncompetitive”. Besides, the “mechanism of inhibition with respect to eIF2α” value in assay [2] (eIF2α variable, fixed ATP) is “noncom-petitive”. Further, in the assay on PERK, the “stress-dependent eIF2α phosphorylation” value was “inhibited”.
